System: Fibroblast
Assay: Multiplex assay against human fibroblast
Format: toxicity, cell-based
Method in brief: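 Cells were classed with CellPathfinder machine-learning gating, first as Hoechst high-intensity objects or normal cells, then (normal cells) as healthy, pyknosed or fragmented nuclei, and finally (pyknosed cells) as mitotic or apoptotic. Staining of live cells at seeding used Hoechst33342, BioTracker Green Microtubule Cytoskeleton Dye, MitoTracker Red and Annexin V Alexa Fluor 680, with imaging on a CQ1 microscope at 37°C and 5% CO2 after compound addition. Tubulin, mitochondrial-mass and membrane-permeability phenotypes are per cents of healthy-nucleus cells.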

[1] = 12 h, 1 µM, compound concentration 1 uM, replicate 1
[2] = 12 h, 1 µM, compound concentration 1 uM, replicate 2
[3] = 12 h, 10 µM, compound concentration 10 uM, replicate 1
[4] = 12 h, 10 µM, compound concentration 10 uM, replicate 2
[5] = 24 h, 1 µM, compound concentration 1 uM, replicate 1
[6] = 24 h, 1 µM, compound concentration 1 uM, replicate 2
[7] = 24 h, 10 µM, compound concentration 10 uM, replicate 1
[8] = 24 h, 10 µM, compound concentration 10 uM, replicate 2
[9] = 48 h, 1 µM, compound concentration 1 uM, replicate 1
[10] = 48 h, 1 µM, compound concentration 1 uM, replicate 2
[11] = 48 h, 10 µM, compound concentration 10 uM, replicate 1
[12] = 48 h, 10 µM, compound concentration 10 uM, replicate 2

Cl.O=c1c2cccn2c2ccccc2n1CCCN1CCC(c2ccc(Cl)cc2)CC1
Population Apoptotic (%) [1]: 68%
Population Fragmented Nuclei (%) [1]: 21%
Population Healthy Nuclei (%) [1]: 61%
Population Hoechst High Intensity Objects (%) [1]: 12%
Population Membrane Permeable-Phenotype (%) [1]: 10%
Population Mitochondria Different-Phenotype (%) [1]: 15%
Population Mitotic Cells (%) [1]: 31%
Population Normal (%) [1]: 87%
Population Pyknosed Nuclei (%) [1]: 17%
Population Tubulin-Different-Phenotype (%) [1]: 40%
Total Cell Count [1]: 123
Population Apoptotic (%) [2]: 60%
Population Fragmented Nuclei (%) [2]: 16%
Population Healthy Nuclei (%) [2]: 73%
Population Hoechst High Intensity Objects (%) [2]: 8%
Population Membrane Permeable-Phenotype (%) [2]: 0%
Population Mitochondria Different-Phenotype (%) [2]: 56%
Population Mitotic Cells (%) [2]: 40%
Population Normal (%) [2]: 91%
Population Pyknosed Nuclei (%) [2]: 9%
Population Tubulin-Different-Phenotype (%) [2]: 30%
Total Cell Count [2]: 119
Population Apoptotic (%) [3]: 48%
Population Fragmented Nuclei (%) [3]: 28%
Population Healthy Nuclei (%) [3]: 42%
Population Hoechst High Intensity Objects (%) [3]: 30%
Population Membrane Permeable-Phenotype (%) [3]: 5%
Population Mitochondria Different-Phenotype (%) [3]: 52%
Population Mitotic Cells (%) [3]: 51%
Population Normal (%) [3]: 69%
Population Pyknosed Nuclei (%) [3]: 28%
Population Tubulin-Different-Phenotype (%) [3]: 84%
Total Cell Count [3]: 175
Population Apoptotic (%) [4]: 78%
Population Fragmented Nuclei (%) [4]: 21%
Population Healthy Nuclei (%) [4]: 57%
Population Hoechst High Intensity Objects (%) [4]: 11%
Population Membrane Permeable-Phenotype (%) [4]: 74%
Population Mitochondria Different-Phenotype (%) [4]: 98%
Population Mitotic Cells (%) [4]: 21%
Population Normal (%) [4]: 89%
Population Pyknosed Nuclei (%) [4]: 21%
Population Tubulin-Different-Phenotype (%) [4]: 98%
Total Cell Count [4]: 58
Population Apoptotic (%) [5]: 48%
Population Fragmented Nuclei (%) [5]: 28%
Population Healthy Nuclei (%) [5]: 44%
Population Hoechst High Intensity Objects (%) [5]: 11%
Population Membrane Permeable-Phenotype (%) [5]: 12%
Population Mitochondria Different-Phenotype (%) [5]: 10%
Population Mitotic Cells (%) [5]: 51%
Population Normal (%) [5]: 88%
Population Pyknosed Nuclei (%) [5]: 27%
Population Tubulin-Different-Phenotype (%) [5]: 45%
Total Cell Count [5]: 121
Population Apoptotic (%) [6]: 25%
Population Fragmented Nuclei (%) [6]: 16%
Population Healthy Nuclei (%) [6]: 70%
Population Hoechst High Intensity Objects (%) [6]: 7%
Population Membrane Permeable-Phenotype (%) [6]: 2%
Population Mitochondria Different-Phenotype (%) [6]: 38%
Population Mitotic Cells (%) [6]: 75%
Population Normal (%) [6]: 92%
Population Pyknosed Nuclei (%) [6]: 13%
Population Tubulin-Different-Phenotype (%) [6]: 19%
Total Cell Count [6]: 147
Population Apoptotic (%) [7]: 67%
Population Fragmented Nuclei (%) [7]: 21%
Population Healthy Nuclei (%) [7]: 49%
Population Hoechst High Intensity Objects (%) [7]: 39%
Population Membrane Permeable-Phenotype (%) [7]: 7%
Population Mitochondria Different-Phenotype (%) [7]: 40%
Population Mitotic Cells (%) [7]: 32%
Population Normal (%) [7]: 60%
Population Pyknosed Nuclei (%) [7]: 29%
Population Tubulin-Different-Phenotype (%) [7]: 63%
Total Cell Count [7]: 193
Population Apoptotic (%) [8]: 87%
Population Fragmented Nuclei (%) [8]: 14%
Population Healthy Nuclei (%) [8]: 64%
Population Hoechst High Intensity Objects (%) [8]: 7%
Population Membrane Permeable-Phenotype (%) [8]: 72%
Population Mitochondria Different-Phenotype (%) [8]: 98%
Population Mitotic Cells (%) [8]: 12%
Population Normal (%) [8]: 92%
Population Pyknosed Nuclei (%) [8]: 20%
Population Tubulin-Different-Phenotype (%) [8]: 98%
Total Cell Count [8]: 65
Population Apoptotic (%) [9]: 45%
Population Fragmented Nuclei (%) [9]: 43%
Population Healthy Nuclei (%) [9]: 36%
Population Hoechst High Intensity Objects (%) [9]: 14%
Population Membrane Permeable-Phenotype (%) [9]: 11%
Population Mitochondria Different-Phenotype (%) [9]: 2%
Population Mitotic Cells (%) [9]: 54%
Population Normal (%) [9]: 85%
Population Pyknosed Nuclei (%) [9]: 19%
Population Tubulin-Different-Phenotype (%) [9]: 47%
Total Cell Count [9]: 142
Population Apoptotic (%) [10]: 66%
Population Fragmented Nuclei (%) [10]: 44%
Population Healthy Nuclei (%) [10]: 52%
Population Hoechst High Intensity Objects (%) [10]: 11%
Population Membrane Permeable-Phenotype (%) [10]: 5%
Population Mitochondria Different-Phenotype (%) [10]: 1%
Population Mitotic Cells (%) [10]: 33%
Population Normal (%) [10]: 88%
Population Pyknosed Nuclei (%) [10]: 2%
Population Tubulin-Different-Phenotype (%) [10]: 55%
Total Cell Count [10]: 120
Population Apoptotic (%) [11]: 81%
Population Fragmented Nuclei (%) [11]: 28%
Population Healthy Nuclei (%) [11]: 50%
Population Hoechst High Intensity Objects (%) [11]: 48%
Population Membrane Permeable-Phenotype (%) [11]: 2%
Population Mitochondria Different-Phenotype (%) [11]: 46%
Population Mitotic Cells (%) [11]: 18%
Population Normal (%) [11]: 51%
Population Pyknosed Nuclei (%) [11]: 22%
Population Tubulin-Different-Phenotype (%) [11]: 78%
Total Cell Count [11]: 193
Population Apoptotic (%) [12]: 56%
Population Fragmented Nuclei (%) [12]: 27%
Population Healthy Nuclei (%) [12]: 52%
Population Hoechst High Intensity Objects (%) [12]: 55%
Population Membrane Permeable-Phenotype (%) [12]: 3%
Population Mitochondria Different-Phenotype (%) [12]: 48%
Population Mitotic Cells (%) [12]: 44%
Population Normal (%) [12]: 44%
Population Pyknosed Nuclei (%) [12]: 19%
Population Tubulin-Different-Phenotype (%) [12]: 72%
Total Cell Count [12]: 281

— ChEMBL document CHEMBL4689842, “EUbOPEN Chemogenomics Library wave 1” (2021)
